ChEMBL document CHEMBL4007402 (J Med Chem, 2017)

Assays:
[1] = target: T1, Tyrosine-protein kinase JAK3 (Homo sapiens) (UniProt P52333); assay: Inhibition of recombinant TEL-fused JAK3 (unknown origin) expressed in mouse BAF3 cells assessed as growth inhibition after 72 hrs by CellTiter-Glo or CCK-8 assay; assay type: cell-based
T1 sequence (whole entry): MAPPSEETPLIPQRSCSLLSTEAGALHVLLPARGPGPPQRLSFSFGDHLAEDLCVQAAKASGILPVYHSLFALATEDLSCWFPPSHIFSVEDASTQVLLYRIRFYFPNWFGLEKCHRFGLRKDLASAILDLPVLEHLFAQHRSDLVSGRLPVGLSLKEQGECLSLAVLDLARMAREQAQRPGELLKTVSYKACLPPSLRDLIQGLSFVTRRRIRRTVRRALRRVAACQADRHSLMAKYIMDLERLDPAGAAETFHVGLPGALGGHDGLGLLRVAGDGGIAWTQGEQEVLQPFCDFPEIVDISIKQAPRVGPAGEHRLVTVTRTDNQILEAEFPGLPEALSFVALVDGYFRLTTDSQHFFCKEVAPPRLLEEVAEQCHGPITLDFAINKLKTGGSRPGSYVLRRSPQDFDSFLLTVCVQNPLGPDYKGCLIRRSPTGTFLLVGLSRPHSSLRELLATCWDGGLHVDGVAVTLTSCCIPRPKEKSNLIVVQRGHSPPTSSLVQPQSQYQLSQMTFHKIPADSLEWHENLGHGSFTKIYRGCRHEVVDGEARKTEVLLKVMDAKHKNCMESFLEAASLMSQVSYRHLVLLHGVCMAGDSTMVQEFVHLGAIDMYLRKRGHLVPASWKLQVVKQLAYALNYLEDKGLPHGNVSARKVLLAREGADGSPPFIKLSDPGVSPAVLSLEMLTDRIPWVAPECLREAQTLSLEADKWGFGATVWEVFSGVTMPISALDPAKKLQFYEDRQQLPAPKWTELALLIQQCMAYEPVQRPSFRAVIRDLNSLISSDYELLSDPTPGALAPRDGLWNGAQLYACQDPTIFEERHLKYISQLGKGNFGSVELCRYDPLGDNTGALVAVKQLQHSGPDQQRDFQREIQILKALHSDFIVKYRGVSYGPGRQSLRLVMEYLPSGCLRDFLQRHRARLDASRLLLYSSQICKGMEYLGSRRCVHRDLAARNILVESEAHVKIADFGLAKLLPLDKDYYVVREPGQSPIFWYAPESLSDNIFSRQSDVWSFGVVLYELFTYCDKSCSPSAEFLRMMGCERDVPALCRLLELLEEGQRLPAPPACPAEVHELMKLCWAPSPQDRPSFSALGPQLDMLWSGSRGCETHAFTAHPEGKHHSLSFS
Outline: (§1)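 Isogenic murine BaF3 cells transformed with TEL-fused kinases, whose proliferation depends on the fused kinase, were used. Parental BaF3 cells served as the general selectivity counter-screen. The anti-proliferative read-out was reported as GI50.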

[2] = target: Mast/stem cell growth factor receptor Kit (Homo sapiens) (UniProt P10721); assay: Inhibition of recombinant TEL-fused c-KIT (unknown origin) expressed in mouse BAF3 cells assessed as growth inhibition after 72 hrs by CellTiter-Glo or CCK-8 assay; assay type: cell-based; outline: as §1
[3] = target: Tyrosine-protein kinase ABL1 (Homo sapiens) (UniProt P00519); assay: Inhibition of recombinant TEL-fused ABL (unknown origin) expressed in mouse BAF3 cells assessed as growth inhibition after 72 hrs by CellTiter-Glo or CCK-8 assay; assay type: cell-based; outline: as §1
[4] = Growth inhibition of mouse BAF3 cells after 72 hrs by CellTiter-Glo or CCK-8 assay; assay type: cell-based; outline: as §1
[5] = target: Platelet-derived growth factor receptor beta (Homo sapiens) (UniProt P09619); assay: Inhibition of recombinant TEL-fused PDGFR-beta (unknown origin) expressed in mouse BAF3 cells assessed as growth inhibition after 72 hrs by CellTiter-Glo or CCK-8 assay; assay type: cell-based; outline: as §1
[6] = target: Tyrosine-protein kinase Blk (Homo sapiens) (UniProt P51451); assay: Inhibition of recombinant TEL-fused BLK (unknown origin) expressed in mouse BAF3 cells assessed as growth inhibition after 72 hrs by CellTiter-Glo or CCK-8 assay; assay type: cell-based; outline: as §1
[7] = target: Platelet-derived growth factor receptor alpha (Homo sapiens) (UniProt P16234); assay: Inhibition of recombinant TEL-fused PDGFR-alpha (unknown origin) expressed in mouse BAF3 cells assessed as growth inhibition after 72 hrs by CellTiter-Glo or CCK-8 assay; assay type: cell-based; outline: as §1
[8] = target: T2, Cytoplasmic tyrosine-protein kinase BMX (Homo sapiens) (UniProt P51813)
T2 sequence (whole entry): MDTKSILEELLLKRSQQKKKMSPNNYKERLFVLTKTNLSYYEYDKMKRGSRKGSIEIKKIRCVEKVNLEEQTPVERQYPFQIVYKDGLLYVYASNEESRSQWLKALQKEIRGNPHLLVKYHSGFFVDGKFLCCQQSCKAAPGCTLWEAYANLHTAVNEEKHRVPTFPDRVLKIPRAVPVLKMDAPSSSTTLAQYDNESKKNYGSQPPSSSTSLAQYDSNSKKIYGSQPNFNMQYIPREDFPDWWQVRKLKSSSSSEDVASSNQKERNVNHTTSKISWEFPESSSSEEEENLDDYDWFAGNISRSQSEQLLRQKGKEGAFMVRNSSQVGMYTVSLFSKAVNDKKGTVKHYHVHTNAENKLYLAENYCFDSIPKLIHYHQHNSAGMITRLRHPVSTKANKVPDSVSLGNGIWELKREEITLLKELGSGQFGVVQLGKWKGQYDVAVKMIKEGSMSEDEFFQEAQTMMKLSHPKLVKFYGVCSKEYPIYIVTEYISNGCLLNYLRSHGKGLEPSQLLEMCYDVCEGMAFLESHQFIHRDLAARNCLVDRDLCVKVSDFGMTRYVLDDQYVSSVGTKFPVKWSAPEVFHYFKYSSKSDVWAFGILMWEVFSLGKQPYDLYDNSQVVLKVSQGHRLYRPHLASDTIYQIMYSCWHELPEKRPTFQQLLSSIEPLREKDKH

[9] = target: Receptor-type tyrosine-protein kinase FLT3 (Homo sapiens) (UniProt P36888); assay: Inhibition of recombinant TEL-fused FLT3 (unknown origin) expressed in mouse BAF3 cells assessed as growth inhibition after 72 hrs by CellTiter-Glo or CCK-8 assay; assay type: cell-based; outline: as §1
[10] = target: Epidermal growth factor receptor (Homo sapiens) (UniProt P00533); assay: Inhibition of recombinant TEL-fused EGFR (unknown origin) expressed in mouse BAF3 cells assessed as growth inhibition after 72 hrs by CellTiter-Glo or CCK-8 assay; assay type: cell-based; outline: as §1
[11] = target: Epithelial discoidin domain-containing receptor 1 (Homo sapiens, UniProt Q08345); assay: Inhibition of human GST-tagged DDR1 catalytic domain expressed in baculovirus expression system by LanthaScreen assay
[12] = target: Tyrosine-protein kinase BTK (Homo sapiens, UniProt Q06187); assay: Inhibition of full-length recombinant human His-tagged BTK expressed in baculovirus expression system using Poly(4:1 Glu, Tyr) as substrate after 1 hr by ADP-Glo kinase assay
[13] = target: Mitogen-activated protein kinase 14 (Homo sapiens, UniProt Q16539); assay: Inhibition of full-length recombinant human GST-tagged p38alpha expressed in Escherichia coli by Z'-LYTE assay

Sequence of Tyrosine-protein kinase ABL1 (Homo sapiens) (P00519 whole entry, the tested form may be a part): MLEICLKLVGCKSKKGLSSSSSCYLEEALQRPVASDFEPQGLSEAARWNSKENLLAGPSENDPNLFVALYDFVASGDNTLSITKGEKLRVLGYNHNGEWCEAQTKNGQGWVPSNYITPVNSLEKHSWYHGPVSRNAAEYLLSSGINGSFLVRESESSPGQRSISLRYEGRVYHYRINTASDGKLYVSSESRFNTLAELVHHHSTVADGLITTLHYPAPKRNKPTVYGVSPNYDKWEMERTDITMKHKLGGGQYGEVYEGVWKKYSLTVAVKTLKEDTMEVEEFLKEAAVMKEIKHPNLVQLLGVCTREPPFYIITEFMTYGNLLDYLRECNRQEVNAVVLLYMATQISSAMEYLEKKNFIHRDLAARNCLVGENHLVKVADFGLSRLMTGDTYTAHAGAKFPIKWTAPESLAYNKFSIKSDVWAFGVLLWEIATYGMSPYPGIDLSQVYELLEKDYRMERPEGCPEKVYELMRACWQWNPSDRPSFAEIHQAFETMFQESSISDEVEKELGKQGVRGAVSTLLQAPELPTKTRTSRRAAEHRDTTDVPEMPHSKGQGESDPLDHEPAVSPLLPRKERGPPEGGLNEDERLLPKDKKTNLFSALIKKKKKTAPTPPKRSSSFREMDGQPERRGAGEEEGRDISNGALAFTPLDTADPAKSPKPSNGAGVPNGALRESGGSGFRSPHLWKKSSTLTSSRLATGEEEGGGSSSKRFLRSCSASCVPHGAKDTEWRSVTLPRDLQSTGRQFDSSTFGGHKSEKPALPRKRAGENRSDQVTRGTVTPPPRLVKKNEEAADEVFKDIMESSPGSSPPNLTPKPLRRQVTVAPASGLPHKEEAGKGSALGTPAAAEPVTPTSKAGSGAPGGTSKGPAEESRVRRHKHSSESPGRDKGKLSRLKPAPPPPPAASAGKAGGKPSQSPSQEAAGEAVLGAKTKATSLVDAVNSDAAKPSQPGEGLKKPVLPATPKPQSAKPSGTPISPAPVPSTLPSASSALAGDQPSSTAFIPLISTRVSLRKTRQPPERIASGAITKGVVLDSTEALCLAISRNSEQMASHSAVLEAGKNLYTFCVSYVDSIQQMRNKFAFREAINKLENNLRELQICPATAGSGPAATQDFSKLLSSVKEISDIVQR
Sequence of Mast/stem cell growth factor receptor Kit (Homo sapiens) (P10721 whole entry, the tested form may be a part): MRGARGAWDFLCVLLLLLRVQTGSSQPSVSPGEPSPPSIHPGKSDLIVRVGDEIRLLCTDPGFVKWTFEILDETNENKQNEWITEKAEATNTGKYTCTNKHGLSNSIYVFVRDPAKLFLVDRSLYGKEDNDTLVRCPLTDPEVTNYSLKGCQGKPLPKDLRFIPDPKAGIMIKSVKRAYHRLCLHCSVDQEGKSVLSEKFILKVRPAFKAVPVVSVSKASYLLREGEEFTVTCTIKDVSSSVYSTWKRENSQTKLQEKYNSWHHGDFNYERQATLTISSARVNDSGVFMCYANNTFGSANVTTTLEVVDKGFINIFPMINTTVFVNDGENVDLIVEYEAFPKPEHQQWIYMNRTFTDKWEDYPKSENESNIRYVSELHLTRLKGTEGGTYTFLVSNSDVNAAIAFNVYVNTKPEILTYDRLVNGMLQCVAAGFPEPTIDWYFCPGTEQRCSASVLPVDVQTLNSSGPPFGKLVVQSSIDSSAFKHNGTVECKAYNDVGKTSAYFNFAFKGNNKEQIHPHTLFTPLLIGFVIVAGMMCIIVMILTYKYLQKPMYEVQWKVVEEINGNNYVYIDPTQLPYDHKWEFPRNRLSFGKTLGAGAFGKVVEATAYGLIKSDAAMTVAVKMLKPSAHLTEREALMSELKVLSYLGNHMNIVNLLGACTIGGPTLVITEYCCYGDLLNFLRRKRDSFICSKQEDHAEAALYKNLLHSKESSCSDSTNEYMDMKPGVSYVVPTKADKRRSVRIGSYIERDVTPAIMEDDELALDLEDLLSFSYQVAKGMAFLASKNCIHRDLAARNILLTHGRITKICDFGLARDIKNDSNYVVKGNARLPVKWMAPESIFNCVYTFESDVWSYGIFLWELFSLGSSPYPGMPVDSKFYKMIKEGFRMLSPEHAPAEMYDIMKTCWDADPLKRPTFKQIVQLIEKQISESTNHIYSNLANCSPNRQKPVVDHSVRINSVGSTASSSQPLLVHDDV
Sequence of Epidermal growth factor receptor (Homo sapiens) (P00533 whole entry, the tested form may be a part): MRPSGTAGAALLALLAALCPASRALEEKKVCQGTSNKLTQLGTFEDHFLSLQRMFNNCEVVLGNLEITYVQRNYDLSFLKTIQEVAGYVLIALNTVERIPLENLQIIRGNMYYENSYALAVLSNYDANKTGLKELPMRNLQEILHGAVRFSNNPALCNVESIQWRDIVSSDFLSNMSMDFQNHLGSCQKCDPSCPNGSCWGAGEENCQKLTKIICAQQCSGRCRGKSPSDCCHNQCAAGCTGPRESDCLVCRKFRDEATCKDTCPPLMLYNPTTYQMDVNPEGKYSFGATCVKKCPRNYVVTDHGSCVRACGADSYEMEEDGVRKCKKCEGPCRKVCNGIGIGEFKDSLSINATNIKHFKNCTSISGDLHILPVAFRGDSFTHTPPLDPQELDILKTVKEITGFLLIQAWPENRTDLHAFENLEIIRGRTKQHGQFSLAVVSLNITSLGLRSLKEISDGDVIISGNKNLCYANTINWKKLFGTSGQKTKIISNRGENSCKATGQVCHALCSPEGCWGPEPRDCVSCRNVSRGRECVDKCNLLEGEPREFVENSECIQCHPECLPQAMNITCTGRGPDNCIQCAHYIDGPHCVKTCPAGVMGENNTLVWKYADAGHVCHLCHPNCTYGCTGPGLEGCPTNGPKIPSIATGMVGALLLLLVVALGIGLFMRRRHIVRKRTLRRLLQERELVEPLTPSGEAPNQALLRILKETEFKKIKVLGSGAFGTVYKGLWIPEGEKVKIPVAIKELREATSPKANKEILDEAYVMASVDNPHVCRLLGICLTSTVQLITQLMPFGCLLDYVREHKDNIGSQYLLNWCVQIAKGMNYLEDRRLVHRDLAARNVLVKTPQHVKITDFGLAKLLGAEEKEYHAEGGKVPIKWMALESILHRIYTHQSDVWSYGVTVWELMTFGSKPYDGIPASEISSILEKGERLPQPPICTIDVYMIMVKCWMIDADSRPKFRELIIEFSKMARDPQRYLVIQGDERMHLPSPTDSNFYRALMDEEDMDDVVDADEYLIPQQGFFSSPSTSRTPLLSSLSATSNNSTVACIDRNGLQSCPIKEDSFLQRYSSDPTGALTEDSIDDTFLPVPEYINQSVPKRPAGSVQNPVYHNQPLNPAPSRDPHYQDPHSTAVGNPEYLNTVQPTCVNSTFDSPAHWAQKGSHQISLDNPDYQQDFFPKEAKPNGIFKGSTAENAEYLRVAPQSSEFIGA
Sequence of Receptor-type tyrosine-protein kinase FLT3 (Homo sapiens) (P36888 whole entry, the tested form may be a part): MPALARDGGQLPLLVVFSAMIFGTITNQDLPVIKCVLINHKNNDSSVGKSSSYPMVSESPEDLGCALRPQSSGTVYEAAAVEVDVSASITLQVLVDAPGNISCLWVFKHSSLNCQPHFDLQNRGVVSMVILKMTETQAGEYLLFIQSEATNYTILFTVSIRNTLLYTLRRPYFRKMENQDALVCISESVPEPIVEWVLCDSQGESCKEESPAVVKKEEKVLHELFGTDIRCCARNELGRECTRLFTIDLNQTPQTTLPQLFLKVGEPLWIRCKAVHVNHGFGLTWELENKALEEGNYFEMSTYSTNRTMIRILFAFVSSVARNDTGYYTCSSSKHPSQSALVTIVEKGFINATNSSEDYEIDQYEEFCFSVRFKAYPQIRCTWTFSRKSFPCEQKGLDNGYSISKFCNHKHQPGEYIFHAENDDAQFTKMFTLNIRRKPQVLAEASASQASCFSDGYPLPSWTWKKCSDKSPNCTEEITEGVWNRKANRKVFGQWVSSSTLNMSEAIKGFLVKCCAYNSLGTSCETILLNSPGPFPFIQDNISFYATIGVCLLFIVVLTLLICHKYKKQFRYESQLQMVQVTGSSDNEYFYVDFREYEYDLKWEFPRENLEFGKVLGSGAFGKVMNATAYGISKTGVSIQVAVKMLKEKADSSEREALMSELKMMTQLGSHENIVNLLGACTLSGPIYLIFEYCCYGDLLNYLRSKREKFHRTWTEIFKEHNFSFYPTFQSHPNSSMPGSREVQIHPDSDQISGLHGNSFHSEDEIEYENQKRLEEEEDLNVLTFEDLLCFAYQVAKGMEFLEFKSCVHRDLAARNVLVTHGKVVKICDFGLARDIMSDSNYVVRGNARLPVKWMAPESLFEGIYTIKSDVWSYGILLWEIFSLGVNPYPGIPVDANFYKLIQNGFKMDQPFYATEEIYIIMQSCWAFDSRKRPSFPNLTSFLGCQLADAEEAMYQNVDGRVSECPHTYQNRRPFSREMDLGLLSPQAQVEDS
Sequence of Tyrosine-protein kinase Blk (Homo sapiens) (P51451 2-505 limits assumed): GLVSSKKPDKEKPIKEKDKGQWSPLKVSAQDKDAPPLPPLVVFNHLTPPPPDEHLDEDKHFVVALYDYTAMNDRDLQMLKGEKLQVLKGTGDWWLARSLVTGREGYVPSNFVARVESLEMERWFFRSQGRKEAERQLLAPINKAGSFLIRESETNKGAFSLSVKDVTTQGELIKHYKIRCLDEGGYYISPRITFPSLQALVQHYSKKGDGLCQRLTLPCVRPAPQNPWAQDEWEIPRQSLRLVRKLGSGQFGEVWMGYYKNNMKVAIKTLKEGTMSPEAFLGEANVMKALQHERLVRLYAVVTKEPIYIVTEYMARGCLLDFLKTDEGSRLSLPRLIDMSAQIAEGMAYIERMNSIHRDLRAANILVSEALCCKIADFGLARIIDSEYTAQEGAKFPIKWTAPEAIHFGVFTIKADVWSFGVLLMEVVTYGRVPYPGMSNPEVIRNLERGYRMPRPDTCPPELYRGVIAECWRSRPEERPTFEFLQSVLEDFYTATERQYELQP

| SMILES | GI50 [1] [nM] | GI50 [2] [nM] | GI50 [3] [nM] | GI50 at 72 h [4] [nM] | GI50 [5] [nM] | GI50 [6] [nM] | GI50 [7] [nM] | GI50 [8] [nM] | GI50 [9] [nM] | GI50 [10] [nM] | IC50 [11] [nM] | IC50 [12] [nM] | IC50 [13] [nM] |
| --- | --- | --- | --- | --- | --- | --- | --- | --- | --- | --- | --- | --- | --- |
| CCC(=O)Nc1cc(Nc2ncc(C(=O)Nc3cc(NC(=O)c4cccc(C(F)(F)F)c4)ccc3C)c(NC)n2)ccc1C | 8300 | 170 | 44 | > 10000 | 59 | 6500 | 45 | 85 | 8600 | > 10000 |  |  |  |
| C=CC(=O)Nc1cc(Nc2ncc(C(=O)Nc3cc(NC(=O)c4cccc(C(F)(F)F)c4)ccc3C)c(NC)n2)ccc1C | > 10000 | 380 | 118 | > 10000 | 130 | 5900 | 99 | 13 | > 10000 | > 10000 |  |  |  |
| CCC(=O)Nc1cc(Nc2ncc(C(=O)Nc3cc(NC(=O)c4cc(OC)c(OC)c(OC)c4)ccc3C)c(NC)n2)ccc1C | > 10000 | 2800 | 2510 | > 10000 | 790 |  | 370 | 610 | > 10000 | > 10000 | 212 | > 10000 | 89 |
